From ChEMBL document CHEMBL5107952, “Synthesis of low-molecular weight fucoidan derivatives and their binding abilities to SARS-CoV-2 spike proteins” (RSC Med Chem, 2021) come the findings set out here.

Test [1] deals with Spike glycoprotein (Severe acute respiratory syndrome coronavirus 2) (UniProt P0DTC2). The test is described as follows: Competitive inhibition of biotinylated heparin binding to His-tagged wild type SARS-COV-2 spike protein at 50 uM incubated for 300 sec by biolayer interferometry streptavidin sensor based assay.
Test [2] addresses T1, Spike glycoprotein (Severe acute respiratory syndrome coronavirus 2, UniProt P0DTC2). Briefly: Competitive inhibition of biotinylated heparin binding to His-tagged wild type SARS-COV-2 spike protein assessed inhibition constant incubated for 300 sec by biolayer interferometry streptavidin sensor based assay. The essentials: (§1)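 Streptavidin BLI sensor tips loaded with biotinylated heparin and exposed to wild-type S protein (1 μM) mixed with test compound (0–500 μM) in TBS (20 mM Tris, pH 7.4, 0.02% BSA). Bound (%) was taken from the BLI response. IC50 came from nonlinear regression, and Ki was derived from IC50 by the Cheng–Prusoff equation.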

Test [3] deals with T1, Spike glycoprotein. Briefly: Competitive inhibition of biotinylated heparin binding to His-tagged wild type SARS-COV-2 spike protein incubated for 300 sec by biolayer interferometry streptavidin sensor based assay. An outline of the steps: as §1

Activity calls are given as the source filed them. No cut-off for these calls is given here.

As for `CCCCCCCCO[C@H]1O[C@@H](C)[C@@H](OS(=O)(=O)O)[C@@H](O[C@@H]2O[C@@H](C)[C@@H](OS(=O)(=O)O)[C@@H](O[C@@H]3O[C@@H](C)[C@@H](OS(=O)(=O)O)[C@@H](O[C@@H]4O[C@@H](C)[C@@H](OS(=O)(=O)O)[C@@H](OS(=O)(=O)O)[C@@H]4OS(=O)(=O)O)[C@@H]3OS(=O)(=O)O)[C@@H]2OS(=O)(=O)O)[C@@H]1OS(=O)(=O)O`, the inhibition in test [1] was < 10%.

Consider `CCCCCCCCO[C@H]1O[C@@H](C)[C@@H](O[C@@H]2O[C@@H](C)[C@@H](OS(=O)(=O)O)[C@@H](O[C@@H]3O[C@@H](C)[C@@H](O[C@@H]4O[C@@H](C)[C@@H](OS(=O)(=O)O)[C@@H](OS(=O)(=O)O)[C@@H]4OS(=O)(=O)O)[C@@H](OS(=O)(=O)O)[C@@H]3OS(=O)(=O)O)[C@@H]2OS(=O)(=O)O)[C@@H](OS(=O)(=O)O)[C@@H]1OS(=O)(=O)O`, for which, in test [1], the inhibition result is “Active”.

Consider `CCCCCCCCO[C@H]1O[C@@H](C)[C@@H](O[C@@H]2O[C@@H](C)[C@@H](O[C@@H]3O[C@@H](C)[C@@H](O[C@@H]4O[C@@H](C)[C@@H](OS(=O)(=O)O)[C@@H](OS(=O)(=O)O)[C@@H]4OS(=O)(=O)O)[C@@H](OS(=O)(=O)O)[C@@H]3OS(=O)(=O)O)[C@@H](OS(=O)(=O)O)[C@@H]2OS(=O)(=O)O)[C@@H](OS(=O)(=O)O)[C@@H]1OS(=O)(=O)O`, for which the affinity on Spike glycoprotein [2] corresponds to a Ki of 3.02 µM. For the same molecule, in test [1], the inhibition result is “Active”. For the same molecule, the IC50 on Spike glycoprotein [3] came out at 86.9 µM.
